Measured values collected from several papers.
Each line is one published result; the experiments were not run side by side.

Structure (SMILES)	test	test system	setting	endpoint	value
C[C@]1(O)CCCN(c2nc(Nc3ccc(S(=O)(=O)N[C@H]4CC[C@H](CN5CCN(c6ccc(C7CCC(=O)NC7=O)c(F)c6)CC5)CC4)cc3F)ncc2C(F)(F)F)C1 (stereo partly drawn)	metabolic stability	human, liver microsomes	1 µM	scaled CLint	< 14 mL/min/kg
COCC(=O)N1CCC[C@H](C(=O)NCc2nc(-c3ccc(NC4CCC4)nc3)cs2)C1	metabolic stability	male Sprague-Dawley rat, liver microsomes	0.5 µM	microsomal CLint	65 µL/min/mg
Clc1ccc(Nc2ncnc3ccc(-c4cccc(N5CCOCC5)c4)cc23)cc1Cl	shake flask	aqueous buffer	pH 7.4	logD	> 4.2
CC(C)C[C@H](NC(=O)[C@H](CC(C)C)NC(=O)[C@H](Cc1c[nH]c2ccccc12)NC(=O)[C@H](CCC(=O)O)NC(=O)[C@@H](NC(=O)[C@H](Cc1ccccc1)NC(=O)[C@H](CCC(=O)O)NC(=O)[C@H](CCCCNC(=O)COCCOCCNC(=O)COCCOCCNC(=O)CC[C@H](NC(=O)CCCCCCCCCCCCCCCCCCC(=O)O)C(=O)O)NC(=O)[C@H](C)NC(=O)[C@H](CCCCN)NC(=O)[C@H](CCCCN)NC(=O)[C@H](CCC(=O)O)NC(=O)[C@H](CC(=O)O)NC(=O)[C@H](CC(C)C)NC(=O)[C@H](Cc1ccc(O)cc1)NC(=O)[C@H](CCCCN)NC(=O)[C@H](CO)NC(=O)[C@H](Cc1ccc(O)cc1)NC(=O)[C@H](CC(=O)O)NC(=O)[C@H](CO)NC(=O)[C@@H](NC(=O)[C@H](Cc1ccccc1)NC(=O)[C@@H](NC(=O)CNC(=O)[C@H](CCC(N)=O)NC(=O)C(C)(C)NC(=O)[C@@H](N)Cc1c[nH]cn1)[C@@H](C)O)[C@@H](C)O)C(C)C)C(=O)N[C@@H](CCC(=O)O)C(=O)NCC(=O)NCC(=O)N1CCC[C@H]1C(=O)N[C@@H](CO)C(=O)N[C@@H](CO)C(=O)NCC(N)=O	–	human, plasma	subcutaneous, 16 mg, multiple doses, patients	CL/F	0.5 mL/min
Cc1cc(S(=O)(=O)N[C@H]2CC[C@H](N3CCN(CC4CCN(c5cccc6c5n(C)c(=O)n6C5CCC(=O)NC5=O)CC4)CC3)CC2)ccc1Nc1ncc(C(F)(F)F)c(N2CCC[C@](C)(O)C2)n1 (stereo partly drawn)	metabolic stability	human, liver microsomes	1 µM	scaled CLint	33 mL/min/kg
COc1ccc2c(c1)CN(C(=O)CCN1CCC(Cc3ccccc3)CC1)CC[S@@+]2[O-]	–	male human, plasma	intravenous, 0.01 mg/kg, healthy volunteers	clearance	235 mL/min
CC1(C)NC(=O)N(c2ccc3c(c2)OC(F)(F)O3)C1=O	HPLC	–	pH 7.4	chromatographic logD	2.5
c1cc(-c2ccc3ncnc(Nc4ncco4)c3c2)cc(N2CC3CCC(C2)O3)c1	shake flask	aqueous buffer	pH 7.4	logD	> 3.6
N[C@H](COCC(=O)N1CCC[C@H](C(=O)NCc2nc(-c3ccc(C(F)(F)F)cc3)cs2)C1)c1ccccc1	metabolic stability	male Sprague-Dawley rat, liver microsomes	0.5 µM	microsomal CLint	84 µL/min/mg
Cc1cc(S(=O)(=O)N[C@]2(C)C[C@@H](N3CCN(CC4CCN(c5ccc6c(c5F)n(C)c(=O)n6C5CCC(=O)NC5=O)CC4)CC3)C2)ccc1Nc1ncc(C(F)(F)F)c(N2CCC[C@](C)(O)C2)n1 (stereo partly drawn)	metabolic stability	human, liver microsomes	1 µM	scaled CLint	120 mL/min/kg
CCOCC(=O)N1CCC[C@H](C(=O)NCc2nc(-c3ccc(C)nc3)cs2)C1	metabolic stability	human, liver microsomes	0.5 µM	scaled CLint	11 mL/min/kg
C[C@H]1CN(CC2CCN(c3ccc(C4CCC(=O)NC4=O)cc3F)CC2)CC[C@H]1NS(=O)(=O)c1ccc(Nc2ncc(C(F)(F)F)c(N3CCC[C@](C)(O)C3)n2)c(F)c1 (stereo partly drawn)	metabolic stability	human, liver microsomes	1 µM	scaled CLint	23 mL/min/kg
CC1(C(F)F)NC(=O)N(c2ccc(F)c(C(F)(F)F)c2)C1=O (stereo not drawn)	HPLC	–	pH 7.4	chromatographic logD	3.2
c1cc(-c2ccc3ncnc(NC4CCOCC4)c3c2)cc(N2CCOCC2)c1	shake flask	aqueous buffer	pH 7.4	logD	3.3
CC1(C)NC(=O)N(c2cccc(C(F)(F)F)n2)C1=O	HPLC	–	pH 7.4	chromatographic logD	1.6
CN1CCN(c2cccc(-c3ccc4ncnc(Nc5ncco5)c4c3)c2)CC1	shake flask	aqueous buffer	pH 7.4	logD	3.3
CC1(C)NC(=O)N(c2cc(C(F)(F)F)c(F)cc2C#N)C1=O	HPLC	–	pH 7.4	chromatographic logD	2.8
C[C@H]1[C@@H](C(=O)NCc2nc(-c3ccc(C#N)cc3)cs2)CCCN1C(=O)[C@H]1CCC(=O)O1	metabolic stability	male Sprague-Dawley rat, liver microsomes	0.5 µM	microsomal CLint	24 µL/min/mg
CCS(=O)(=O)N1CCC2(CC1)NC(=O)N(c1ccc(F)c(C(F)(F)F)c1)C2=O	HPLC	–	pH 7.4	chromatographic logD	3.1
Cc1cc(S(=O)(=O)N[C@H]2CC[C@H](CN3CCN(c4cccc(NC5CCC(=O)NC5=O)c4)CC3)CC2)ccc1Nc1ncc(C(F)(F)F)c(N2CCC[C@](C)(O)C2)n1 (stereo partly drawn)	metabolic stability	human, liver microsomes	1 µM	scaled CLint	< 14 mL/min/kg
CCONC(=O)N1CCC[C@H](C(=O)N[C@@H](C)c2nc(-c3ccc(C#N)cc3)cs2)C1	metabolic stability	male Sprague-Dawley rat, liver microsomes	0.5 µM	microsomal CLint	36 µL/min/mg
CNS(=O)(=O)c1ccc(Nc2ncc(C(F)(F)F)c([C@H]3CC[C@](C)(O)CC3)n2)c(C)c1	metabolic stability	human, liver microsomes	1 µM	scaled CLint	< 14 mL/min/kg
COCC(=O)N1CCC[C@H](C(=O)NCc2nc(-c3ccccc3)cs2)C1	metabolic stability	male Sprague-Dawley rat, hepatocytes	0.5 µM	scaled CLint	32 mL/min/kg
O=C1NC2(CCS(=O)(=O)CC2)C(=O)N1c1ccc(F)c(C(F)(F)F)c1	HPLC	–	pH 7.4	chromatographic logD	2.6
CC(C)(N)COCC(=O)N1CCC[C@H](C(=O)NCc2nc(-c3ccc(C(F)(F)F)cc3)cs2)C1	metabolic stability	human, liver microsomes	0.5 µM	scaled CLint	< 4 mL/min/kg
CCC(F)(F)c1cc(N2C(=O)NC(C)(C)C2=O)ccc1F	HPLC	–	pH 7.4	chromatographic logD	2.9
CNS(=O)(=O)c1ccc(Nc2ncc(C(F)(F)F)c(N3CCC(C)(O)CC3)n2)c(C)c1	metabolic stability	human, liver microsomes	1 µM	scaled CLint	48 mL/min/kg
CC1(C)NC(=O)N(c2ccc(F)c(OC(F)(F)F)c2)C1=O	HPLC	–	pH 7.4	chromatographic logD	2.9
Cc1cc(S(=O)(=O)NC2CC(N3CCN(CC4CCN(c5cccc6c5n(C)c(=O)n6C5CCC(=O)NC5=O)CC4)C4(CC4)C3)C2)ccc1Nc1ncc(C(F)(F)F)c(N2CCC[C@](C)(O)C2)n1 (stereo partly drawn)	metabolic stability	human, liver microsomes	1 µM	scaled CLint	34 mL/min/kg
c1ccc(Oc2ccc(Nc3c4c(nc5ccccc35)CCC4)cc2)cc1	HPLC	–	pH 7.4	chromatographic logD	> 5.3
